Tests used:
HT-29 [1] = test: Antiproliferative activity against human HT-29 cells assessed as reduction in PCNA expression at IC50 concentration; type: functional, cell-based; details: TDE = time-dependent effect
HT-29 [2] = test: Cell cycle arrest in human HT-29 cells assessed as accumulation at G0/G1 phase at IC50 concentration after 24 hrs by propidium iodide staining-based flow cytometric analysis (reference value: 40.9 +/- 3.1%); type: functional
HT-29 [3] = test: Cell cycle arrest in human HT-29 cells assessed as accumulation at sub G2/M phase at IC50 concentration after 24 hrs by propidium iodide staining-based flow cytometric analysis (reference value: 27.7 +/- 42%); type: functional
[4] = Cytotoxicity against human ACBRI 515 cells assessed as growth inhibition after 24 hrs by MTT assay; type: cell-based; details: ACBRI-515, 24 h
Method in brief: (§1)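 Normal human cells: IMR-90 lung fibroblasts in EMEM with 10% heat-inactivated FCS and 2 mmol/L L-glutamine; primary pancreatic epithelial ACBRI 515 in serum-free medium with attachment factor; HMEpC in mammary epithelial growth medium. Exposed to a range of concentrations for 24 h; IC₅₀ from cell numbers. Mean ± SEM of 3 experiments in duplicate.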

HT-29 [5] = test: Induction of human HT-29 cells assessed as assessed as early apoptotic cells at IC50 concentration after 6 hrs by propidium iodide staining-based flow cytometric analysis; type: functional
Jurkat [6] = test: Ratio of sulindac IC50 to compound IC50 for human Jurkat cells after 24 hrs by MTT assay; type: functional
Method in brief: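 Jurkat T cells grown in suspension in RPMI 1640 with 10% FCS. 30,000 cells/well added to serially diluted compounds in V-bottom plates, 24 h at 37°C in 5% CO₂. MTT (1.1 mg/mL) added for 4 h more, formazan dissolved in DMSO, A570 read. IC₅₀ from 5–7 experiments in triplicate; ratio is parent IC₅₀ over hybrid IC₅₀.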

HT-29 [7] = test: Antiproliferative activity against human HT-29 cells assessed as reduction in PCNA expression at IC50 concentration after 24 hrs; type: functional
[8] = Cytotoxicity against human IMR90 cells assessed as growth inhibition after 24 hrs by MTT assay; type: cell-based; details: IMR-90, 24 h; method in brief: as §1
Rattus norvegicus [9] = test: Antiinflammatory activity in carrageenan-induced Wistar rat model assessed as inhibition of PGE2 level at 467 mg/kg through gavage administered 1 hr prior to carrageenan-challenge measured after 4 hrs (reference value: 95 +/- 7 pg/mL); type: functional
[10] = Cytotoxicity against human HMEpC cells assessed as growth inhibition after 24 hrs by MTT assay; type: cell-based; method in brief: as §1
[11] = Selectivity ratio of IC50 for human MCF7 cells to IC50 for human IMR90 cells; type: ADME, cell-based, IMR-90; details: MCF7 cells versus IMR90 cells, read-out: Ratio IC50
MCF7 = test: Cytotoxicity against human MCF7 cells assessed as growth inhibition after 24 hrs by MTT assay; type: functional, cell-based; details: for IC50: MCF7, 24 h
Method in brief: (§2)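 Cells grown in 10% FCS medium: HT-29 in McCoy 5A; MCF-7 and BxPC-3 in DMEM. 50,000 cells/well exposed to a range of concentrations for 24 h. MTT added for 2 h at 37°C, formazan dissolved in 10% SDS/0.01 M HCl, A570 read. IC₅₀ from cell numbers; mean ± S.E.M. of 5–7 experiments in triplicate. Ratios are parent IC₅₀ over hybrid IC₅₀.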

Rattus norvegicus [12] = test: Antiinflammatory activity in Wistar rat assessed as inhibition of carrageenan-induced paw volume at 467 mg/kg through gavage administered 1 hr prior to carrageenan-challenge measured after 4 hrs (reference value: 1.1 +/- 0.1 mL; type: functional
HT-29 [13] = test: Induction of human HT-29 cells assessed as assessed as early apoptotic cells at IC50 concentration after 24 hrs by propidium iodide staining-based flow cytometric analysis; type: functional
HT-29 [14] = test: Cytotoxicity against human HT-29 cells assessed as growth inhibition after 24 hrs by MTT assay; type: functional, cell-based; details: for IC50: HT-29, 24 h; method in brief: as §2
[15] = Selectivity ratio of IC50 for human BxPC3 cells to IC50 for human ACBRI 515 cells; type: ADME, cell-based, BXPC-3; details: BxPC3 cells versus ACBRI 515 cells, read-out: Ratio IC50
Serum [16] = test: Prodrug conversion in carrageenan-induced Wistar rat model assessed as sulfide species in serum at 467 mg/kg through gavage administered 1 hr prior to carrageenan-challenge; type: ADME, organism-based; set-up: dose 467 mg/kg; details: in vivo, po
Method in brief: (§3)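 Blood taken at the end of the carrageenan edema study from gavage-dosed rats (3 per group). Sulfide measured by the methylene blue method: plasma mixed with zinc acetate, trichloroacetic acid, N,N-dimethyl-p-phenylenediamine and FeCl₃ in 7.2M HCl, A670 read after 15 min. Run in duplicate against a NaHS calibration curve (1-250 μM). The read-out is total H₂S + HS⁻ + S²⁻.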

BXPC-3 [17] = test: (§4) Cytotoxicity against human BxPC3 cells assessed as growth inhibition after 24 hrs by MTT assay; type: functional, cell-based; method in brief: as §2
[18] = as §4; type: functional, cell-based; details: BXPC-3, 24 h; method in brief: as §2
[19] = Selectivity ratio of IC50 for human MCF7 cells to IC50 for human HMEpC cells; type: ADME, cell-based; details: MCF7 cells versus HMEpC cells, read-out: Ratio IC50
HT-29 [20] = test: Induction of human HT-29 cells assessed as assessed as early apoptotic cells at IC50 concentration after 3 hrs by propidium iodide staining-based flow cytometric analysis; type: functional
[21] = Selectivity ratio of IC50 for human BxPC3 cells to IC50 for human IMR90 cells; type: ADME, cell-based, IMR-90; details: BxPC3 cells versus IMR90 cells, read-out: Ratio IC50
[22] = Selectivity ratio of IC50 for human HT-29 cells to IC50 for human IMR90 cells; type: ADME, cell-based; details: HT-29 cells versus IMR90 cells, read-out: Ratio IC50
HT-29 [23] = test: Cell cycle arrest in human HT-29 cells assessed as accumulation at S phase at IC50 concentration after 24 hrs by propidium iodide staining-based flow cytometric analysis (reference value: 31.7 +/- 3.7%); type: functional
Jurkat [24] = test: Cytotoxicity against human Jurkat cells assessed as growth inhibition after 24 hrs by MTT assay; type: functional, cell-based
Method in brief: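 30,000 cells/well added to serially diluted compounds in V-bottom plates, 24 h at 37°C in 5% CO₂. MTT (1.1 mg/mL) added for 4 h more, formazan dissolved in DMSO, A570 read. IC₅₀ from 5–7 experiments in triplicate; ratio is parent IC₅₀ over hybrid IC₅₀.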

HT-29 [25] = test: Induction of human HT-29 cells assessed as assessed as early apoptotic cells at IC50 concentration after 12 hrs by propidium iodide staining-based flow cytometric analysis; type: functional
[26] = Selectivity ratio of IC50 for human Jurkat cells to IC50 for human IMR90 cells; type: ADME, cell-based; details: Jurkat cells versus IMR90 cells, read-out: Ratio IC50
HT-29 [27] = test: Cell cycle arrest in human HT-29 cells assessed as accumulation at S phase at IC50 concentration after 24 hrs by propidium iodide staining-based flow cytometric analysis (reference value: 29.2 +/- 3.3%); type: functional
HT-29 [28] = test: Cell cycle arrest in human HT-29 cells assessed as accumulation at sub G2/M phase at IC50 concentration after 24 hrs by propidium iodide staining-based flow cytometric analysis (reference value: 28.7 +/- 2.1%); type: functional
Rattus norvegicus [29] = test: Antiinflammatory activity in carrageenan-induced Wistar rat model assessed as inhibition of PGE2 level at 188 mg/kg through gavage administered 1 hr prior to carrageenan-challenge measured after 4 hrs (reference value: 95 +/- 7 pg/mL); type: functional
HT-29 [30] = test: Cell cycle arrest in human HT-29 cells assessed as accumulation at G0/G1 phase at IC50 concentration after 24 hrs by propidium iodide staining-based flow cytometric analysis (reference value: 42.2 +/- 4%); type: functional
Rattus norvegicus [31] = test: Antiinflammatory activity in Wistar rat assessed as inhibition of carrageenan-induced paw volume at 188 mg/kg through gavage administered 1 hr prior to carrageenan-challenge measured after 4 hrs (reference value: 1.1 +/- 0.1 mL); type: functional
Serum [32] = test: Prodrug conversion in carrageenan-induced Wistar rat model assessed as sulfide species in serum at 188 mg/kg through gavage administered 1 hr prior to carrageenan-challenge; type: ADME, organism-based; set-up: dose 188 mg/kg; details: in vivo, po; method in brief: as §3
BXPC-3 [33] = test: Ratio of naproxen IC50 to compound IC50 for human BxPC3 cells after 24 hrs by MTT assay; type: functional
Rattus norvegicus [34] = test: Antiinflammatory activity in carrageenan-induced Wistar rat model assessed as inhibition of PGE2 level at 200 mg/kg through gavage administered 1 hr prior to carrageenan-challenge measured after 4 hrs (reference value: 95 +/- 7 pg/mL); type: functional
Rattus norvegicus [35] = test: Antiinflammatory activity in Wistar rat assessed as inhibition of carrageenan-induced paw volume at 200 mg/kg through gavage administered 1 hr prior to carrageenan-challenge measured after 4 hrs (reference value: 1.1 +/- 0.1 mL); type: functional
Serum [36] = test: Prodrug conversion in carrageenan-induced Wistar rat model assessed as sulfide species in serum at 200 mg/kg through gavage administered 1 hr prior to carrageenan-challenge; type: ADME, organism-based; set-up: dose 200 mg/kg; details: in vivo, po; method in brief: as §3

CC1=C(CC(=O)Oc2ccc(OC(=O)CCCO[N+](=O)[O-])c(C(=O)Oc3ccc(-c4cc(=S)ss4)cc3)c2)c2cc(F)ccc2/C1=C\c1ccc([S+](C)[O-])cc1 (configuration not stated)
inhibition (HT-29 [1]): tde
Activity (HT-29 [2]): 29.6%
Activity (HT-29 [3]): 59.8%
IC50 [4]: > 25 µM
Activity (HT-29 [5]): 10.1%
Ratio IC50 (Jurkat [6]): 2500
inhibition (INH) (HT-29 [7]): 50%
IC50 [8]: 21.7 µM
Activity (Rattus norvegicus [9]): 29 pg/mg
IC50 [10]: 15.2 µM
selectivity ratio [11]: 70
growth inhibition (GI) (MCF7): Dose-dependent effect
IC50 (MCF7): 0.1 µM
Activity (Rattus norvegicus [12]): 0.21 mL
Activity (HT-29 [13]): 39.4%
growth inhibition (GI) (HT-29 [14]): Dose-dependent effect
IC50 (HT-29 [14]): 0.089 µM
selectivity ratio [15]: > 200
Stability (Serum [16]): Stable
growth inhibition (GI) (BXPC-3 [17]): Dose-dependent effect
IC50 [18]: 0.12 µM
selectivity ratio [19]: 150
Activity (HT-29 [20]): 2.8%
selectivity ratio [21]: 70
selectivity ratio [22]: 70
Activity (HT-29 [23]): 10.6%
IC50 (Jurkat [24]): 270 nM
growth inhibition (GI) (Jurkat [24]): Dose-dependent effect
Activity (HT-29 [25]): 23.2%
selectivity ratio [26]: 70

C[C@H](C(=O)Oc1ccc(-c2cc(=S)ss2)cc1)c1ccc2cc(OC(=O)CCCO[N+](=O)[O-])ccc2c1
Activity (HT-29 [27]): 22.3%
inhibition (HT-29 [1]): tde
IC50 [4]: 22 µM
Activity (HT-29 [5]): 25.3%
Activity (HT-29 [28]): 19.5%
inhibition (INH) (HT-29 [7]): 50%
IC50 [8]: 20 µM
Activity (Rattus norvegicus [29]): 35 pg/mg
IC50 [10]: 13.8 µM
selectivity ratio [11]: 70
growth inhibition (GI) (MCF7): Dose-dependent effect
IC50 (MCF7): 0.12 µM
Activity (HT-29 [30]): 58.2%
Activity (Rattus norvegicus [31]): 0.15 mL
Activity (HT-29 [13]): 59.2%
growth inhibition (GI) (HT-29 [14]): Dose-dependent effect
IC50 (HT-29 [14]): 0.08 µM
selectivity ratio [15]: 147
Stability (Serum [32]): Stable
growth inhibition (GI) (BXPC-3 [17]): Dose-dependent effect
IC50 [18]: 0.15 µM
selectivity ratio [19]: 115
Activity (HT-29 [20]): 9.2%
selectivity ratio [21]: 70
selectivity ratio [22]: 70
IC50 (Jurkat [24]): 100 nM
growth inhibition (GI) (Jurkat [24]): Dose-dependent effect
Activity (HT-29 [25]): 31.9%
selectivity ratio [26]: 70
Ratio IC50 (BXPC-3 [33]): 16000

CC(=O)N[C@H](C(=O)O)C(C)(C)SN=O
IC50 (HT-29 [14]): 508 µM

Oc1ccc(-c2cc(=S)ss2)cc1
IC50 (HT-29 [14]): 35 µM

CC1=C(CC(=O)O)c2cc(F)ccc2/C1=C\c1ccc([S+](C)[O-])cc1 (configuration not stated)
Activity (Rattus norvegicus [34]): 12 pg/mg
IC50 (MCF7): 965 µM
IC50 (HT-29 [14]): 800 µM
Activity (Rattus norvegicus [35]): 0.22 mL
IC50 [18]: 980 µM
Stability (Serum [36]): Stable
IC50 (Jurkat [24]): 699000 nM

COc1ccc2cc([C@H](C)C(=O)O)ccc2c1 [NAPROXEN]
IC50 (MCF7): 2380 µM
IC50 (HT-29 [14]): 2600 µM
IC50 [18]: 2450 µM

— ChEMBL document CHEMBL3132834, “Synthesis and biological activity of NOSH-naproxen (AVT-219) and NOSH-sulindac (AVT-18A) as potent anti-inflammatory agents with chemotherapeutic potential” (Medchemcomm, 2013)
